≈ marks a conversion by molar mass, not a printed value. Calls of active or inactive are those of the source. The calls are words filed in the database; no cut-off is given here.
Columns and labels:
[1] = Intrinsic clearance in human liver microsomes in absence of NADPH by LC-MS/MS method; format: ADME, microsome; details: read-out: CLH
[2] = Half life in human liver microsomes in presence of NADPH by LC-MS/MS method; format: ADME, microsome
[3] = test system: J774; assay: Cytotoxicity against mouse J774 cells up to 16 ug/ml after 24 hrs by MTS assay; format: cell-based; details: j774, 24 h
Summary of the method: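 Murine macrophages cultured in DMEM plus 10% FBS, 37 °C, 5% CO2; compounds at 8, 16, 32, 64 µg/mL in triplicate for 24 h against DMSO-matched controls. MTS reagent 4 h, read at OD490. Viability as % of DMSO control (triplicate mean ± SD); one-way ANOVA, Dunnett's post hoc, P < 0.05.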

[4] = test system: Staphylococcus aureus; assay: Antibacterial activity against methicillin-resistant Staphylococcus aureus USA100 NRS382 clinical isolate after 20 hrs by broth microdilution method; format: functional; details: USA100 NRS382, 20 h
Summary of the method: (§1)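 CLSI broth microdilution in cation-adjusted Mueller Hinton broth; compounds serially diluted, triplicate samples; 37 °C, 20 h. MIC read visually as lowest concentration with no visible growth; mean of triplicate determinations reported.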

[5] = test system: Staphylococcus aureus; assay: Antibacterial activity against methicillin-resistant Staphylococcus aureus USA300 NRS384 clinical isolate preincubated followed by bacterial subculturing for 2 weeks; format: functional
[6] = test system: Staphylococcus aureus; assay: Bactericidal activity against methicillin-resistant Staphylococcus aureus USA400 infected in mouse J774 cells assessed as reduction in colony forming units at 16 ug/ml after 24 hrs by time kill assay relative to control; set-up: scale not given: the % may be the effect or the level left
[7] = AUClast in naive Sprague-Dawley rat at 50 mg/kg ,po administered via gavage by LC-MS/MS method; format: ADME, organism-based; set-up: dose 50 mg/kg, time 0 - last, route oral; details: in vivo
Summary of the method: (§2)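 Male naïve rats, three animals; single oral gavage dose in 5% ethanol, 45% PEG 400, 50% water. Blood drawn into EDTA-K2 tubes over 24 h post dose; plasma protein-precipitated with acetonitrile, parent quantified by LC/MS/MS.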

[8] = Total AUC in naive Sprague-Dawley rat at 50 mg/kg ,po administered via gavage by LC-MS/MS method; format: ADME, organism-based; set-up: dose 50 mg/kg, time AUCmax, route oral; details: in vivo; summary of the method: as §2
[9] = Mean residence time in naive Sprague-Dawley rat at 50 mg/kg ,po administered via gavage by LC-MS/MS method; format: ADME, organism-based; details: in vivo; summary of the method: as §2
[10] = test system: Staphylococcus aureus; assay: Bactericidal activity against Staphylococcus aureus RN4220 NRS107 clinical isolate after 18 hrs by broth microdilution method; format: functional; details: RN4220 NRS107, 18 h
Summary of the method: (§3)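 From MIC wells without visible growth, 5 uL spotted onto Tryptic soy agar, incubated 37 °C for at least 18 h; MBC taken as lowest concentration giving 99.9% growth inhibition.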

[11] = test system: Staphylococcus aureus; assay: Bactericidal activity against methicillin-resistant Staphylococcus aureus USA200 NRS383 clinical isolate after 18 hrs by broth microdilution method; format: functional; details: USA200 NRS383, 18 h; summary of the method: as §3
[12] = test system: Staphylococcus aureus; assay: Bactericidal activity against methicillin-resistant Staphylococcus aureus USA300 NRS384 clinical isolate after 18 hrs by broth microdilution method; format: functional; details: USA300 NRS384, 18 h; summary of the method: as §3
[13] = Half life in human liver microsomes in absence of NADPH by LC-MS/MS method; format: ADME, microsome
[14] = test system: Staphylococcus aureus; assay: Bactericidal activity against methicillin-resistant Staphylococcus aureus USA400 NRS123 clinical isolate after 18 hrs by broth microdilution method; format: functional; details: USA400 NRS123, 18 h; summary of the method: as §3
[15] = test system: Staphylococcus aureus; assay: Antibacterial activity against vancomycin-resistant Staphylococcus aureus VRSA4 after 20 hrs by broth microdilution method; format: functional; details: VRSA4, 20 h; summary of the method: as §1
[16] = test system: Staphylococcus aureus; assay: Bactericidal activity against methicillin-resistant Staphylococcus aureus USA400 infected in mouse J774 cells assessed as reduction in colony forming units at 16 ug/ml after 8 hrs by time kill assay relative to control; set-up: scale not given: the % may be the effect or the level left
[17] = Efflux ratio of apparent permeability across basolateral to apical over apical to basolateral side in human Caco2 cells at 10 uM after 2 hrs by LC-MS/MS method; format: ADME, cell-based; details: Caco-2
[18] = test system: Staphylococcus aureus; assay: Bactericidal activity against vancomycin-resistant Staphylococcus aureus VRSA10 after 18 hrs by broth microdilution method; format: functional; details: VRSA10, 18 h; summary of the method: as §3
[19] = Cmax in naive Sprague-Dawley rat at 50 mg/kg ,po administered via gavage by LC-MS/MS method; format: ADME, organism-based; set-up: dose 50 mg/kg, route oral; details: in vivo; summary of the method: as §2
[20] = test system: Staphylococcus aureus; assay: Antibacterial activity against methicillin-resistant Staphylococcus aureus USA200 NRS383 clinical isolate preincubated followed by bacterial subculturing for 2 weeks; format: functional
[21] = test system: Staphylococcus aureus; assay: Bactericidal activity against methicillin-resistant Staphylococcus aureus USA400 infected in mouse J774 cells assessed as reduction in colony forming units at 16 ug/ml after 4 hrs by time kill assay relative to control; format: functional; set-up: scale not given: the % may be the effect or the level left
Summary of the method: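 J774 murine macrophages in DMEM/10% FBS infected with MRSA USA400 at MOI ~100:1 for 1 h, extracellular bacteria killed with gentamicin 50 µg/mL; treated at 16 µg/mL in triplicate; after 4, 8 or 24 h cells washed, lysed with 0.1% Triton X-100, plated for CFU; percent reduction versus untreated, t-test.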

[22] = test system: Staphylococcus aureus; assay: Antibacterial activity against methicillin-resistant Staphylococcus aureus USA400 infected in Caenorhabditis elegans AU37 harboring (sek-1(km4);glp-4(bn2)I) mutant assessed as reduction in colony forming units at 10 ug/ml after 20 hrs by microscopic method relative to control; format: functional; set-up: scale not given: the % may be the effect or the level left
Summary of the method: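 C. elegans AU37 L4/adult worms infected on MRSA USA400 lawn 6 h, washed in M9; 15-25 worms per well treated with 10 µg/mL in triplicate for 20 h, PBS negative control; worms lysed with silicon carbide, plated on TSA with 5 µg/mL nalidixic acid, 37 °C 18 h; CFU per worm, Student's t-test with Holm-Sidak correction.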

[23] = test system: HaCaT; assay: Cytotoxicity against human HaCaT cells up to 64 ug/ml after 2 hrs by MTS assay; format: cell-based
Summary of the method: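 Keratinocytes grown in DMEM with 10% FBS at 37 °C, 5% CO2; exposed in triplicate to 8, 16, 32 and 64 µg/mL for 2 h. DMSO-matched controls. MTS added for 4 h, absorbance at 490 nm. Viability expressed as % of DMSO-treated cells (mean of triplicate ± SD); one-way ANOVA with Dunnett's test, P < 0.05.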

[24] = Apparent permeability across basolateral to apical side in human Caco2 cells at 10 uM after 2 hrs by LC-MS/MS method; format: ADME, cell-based; details: Caco-2
[25] = test system: Staphylococcus aureus; assay: Antibacterial activity against Staphylococcus aureus RN4220 NRS107 clinical isolate after 20 hrs by broth microdilution method; format: functional; details: RN4220 NRS107, 20 h; summary of the method: as §1
[26] = test system: Staphylococcus aureus; assay: Antibacterial activity against vancomycin-resistant Staphylococcus aureus VRSA10 after 20 hrs by broth microdilution method; format: functional; details: VRSA10, 20 h; summary of the method: as §1
[27] = test system: Staphylococcus aureus; assay: Bactericidal activity against methicillin-resistant Staphylococcus aureus USA100 NRS382 clinical isolate after 18 hrs by broth microdilution method; format: functional; details: USA100 NRS382, 18 h; summary of the method: as §3
[28] = Terminal elimination rate constant in naive Sprague-Dawley rat at 50 mg/kg ,po administered via gavage by LC-MS/MS method; format: ADME, organism-based; details: in vivo, read-out: LZ (converted); summary of the method: as §2
[29] = test system: Staphylococcus aureus; assay: Antibacterial activity against methicillin-resistant Staphylococcus aureus USA400 NRS123 clinical isolate preincubated followed by bacterial subculturing for 2 weeks; format: functional

C/C(=N\NC(=N)N)c1ccc(NC(=O)Nc2ccc(OC3CCCCCC3)cc2)cc1
microsomal CLint [1]: 42.9 µL/min/mg
half-life [2]: 1.14 h
Activity [3]: Non-Toxic
MIC [4]: 2 µg/mL (≈ 4.73 µM)
Activity [5]: Active
Activity [6]: 69%
AUC(0-t) [7]: 218 ng·h/mL
AUC [8]: 384 ng·h/mL
MRT [9]: 28.4 h
MBC [10]: 4 µg/mL (≈ 9.47 µM)
MBC [11]: 4 µg/mL (≈ 9.47 µM)
MBC [12]: 4 µg/mL (≈ 9.47 µM)
half-life [13]: 0.897 h
MBC [14]: 4 µg/mL (≈ 9.47 µM)
MIC [15]: 2 µg/mL (≈ 4.73 µM)
Activity [16]: 35.7%
efflux ratio at 2 h, 10 µM [17]: > 1000
MBC [18]: 8 µg/mL (≈ 18.9 µM)
Cmax [19]: 16.3 ng/mL
Activity [20]: Active
Activity [21]: 5%
Activity [22]: >50%
Activity [23]: Non-Toxic
Papp B→A at 2 h, 10 µM [24]: 51.9 ×10⁻⁶ cm/s
MIC [25]: 2 µg/mL (≈ 4.73 µM)
MIC [26]: 8 µg/mL (≈ 18.9 µM)
MBC [27]: 4 µg/mL (≈ 9.47 µM)
k el [28]: 1.25e-05 s⁻¹
Activity [29]: Active
